In the library only some 3.7% were active in any assay of this set; here they are far more common.
KCNQ1 block – inhibitors of human KCNQ1 channel, primary screen, cell-based, thallium flux, high-throughput; actives 1.3% (n = 310,000); B-score at 10 µM; AID 2642, 2010; CHO-K1 KCNQ1, FluxOR thallium flux fluorescence; stronger effect = higher value; Potassium voltage-gated channel subfamily KQT member 1 (Homo sapiens), P51787;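 active means compounds whose thallium flux B-score, printed positive for inhibition, exceeds three library SD while starting fluorescence stays within three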;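 further: channel opened by potassium depolarization with thallium stimulus after 20 min compound exposure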
Target sequence (P51787 whole entry, looked up): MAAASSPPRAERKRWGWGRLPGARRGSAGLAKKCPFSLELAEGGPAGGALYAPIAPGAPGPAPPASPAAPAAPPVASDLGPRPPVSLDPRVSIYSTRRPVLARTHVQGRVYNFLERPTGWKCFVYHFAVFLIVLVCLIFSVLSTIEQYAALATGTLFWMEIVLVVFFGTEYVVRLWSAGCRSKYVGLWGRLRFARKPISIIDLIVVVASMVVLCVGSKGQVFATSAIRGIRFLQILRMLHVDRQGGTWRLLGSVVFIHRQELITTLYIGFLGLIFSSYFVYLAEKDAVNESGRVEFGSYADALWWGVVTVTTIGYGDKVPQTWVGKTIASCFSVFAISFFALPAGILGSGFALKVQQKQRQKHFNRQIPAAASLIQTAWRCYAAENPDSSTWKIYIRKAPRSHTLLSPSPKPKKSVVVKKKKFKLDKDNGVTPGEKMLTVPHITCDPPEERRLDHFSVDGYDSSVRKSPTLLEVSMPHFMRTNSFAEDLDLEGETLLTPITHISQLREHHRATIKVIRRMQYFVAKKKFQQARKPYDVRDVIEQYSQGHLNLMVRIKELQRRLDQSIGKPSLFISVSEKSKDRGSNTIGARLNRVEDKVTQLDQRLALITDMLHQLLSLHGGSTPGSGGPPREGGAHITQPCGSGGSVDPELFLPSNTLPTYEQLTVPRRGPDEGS
KCNK3 inh – human KCNK3 channel inhibitors, primary screen, CHO cells, FluxOR thallium flux, B-score | Potassium channel subfamily K member 3 (Homo sapiens), O14649 | FluxOR fluorescence; stronger effect = lower value | B-score at 10 µM | actives 0.84% (n = 340,000) | AID 602410, 2012;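 active means B-score under library mean minus 4 SD, starting fluorescence ratio at most library mean plus 5 SD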;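 further: more negative B-score means stronger inhibition of thallium flux through KCNK3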
Kir21 inh – inhibitors of mouse Kir2.1 inward-rectifier potassium channel | Inward rectifier potassium channel 2 (Mus musculus), P35561 | HEK293-Kir2.1, FluxOR thallium flux fluorescence; stronger effect = lower value | B-score at 10 µM | actives 0.85% (n = 310,000) | AID 1672, 2009;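 active means fluorescence ratio B-score at or below minus 3 SD of library scores, with starting-brightness B-score within 2 SD, cut at about -4.2 in these data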;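 further: channel flux triggered by added potassium and thallium sulfate stimulus; B-score of peak minus minimum fluorescence over baseline after thallium stimulus; more negative B-score means stronger Kir2.1 block with less thallium influx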
KCNQ1 act – potentiators or activators of KCNQ1 channel, primary screen, cell-based, thallium flux, high-throughput. Potassium voltage-gated channel subfamily KQT member 1 (Homo sapiens), P51787. CHO-K1 KCNQ1, thallium flux FluxOR fluorescence; stronger effect = higher value. B-score at 10 µM. actives 0.35% (n = 310,000);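 active means fluorescence ratio B-score, a plate-corrected score, at least three library SD, with initial intensity B-score within 5 SD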
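Assay system: CHO-K1 cells stably expressing KCNQ1. Medium: assay buffer for compound exposure, DMSO matched across wells. Timing: 37 °C overnight plating, 90-min dark dye load, 20-min compound pretreatment. Signal: kinetic FluxOR fluorescence, 10 s baseline plus 110 s post-stimulus.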
KCNK9 inh – KCNK9 potassium channel inhibitors, primary screen, HEK293 cells, thallium flux. Potassium channel subfamily K member 9 (Homo sapiens), Q9NPC2. FluxOR thallium flux fluorescence; stronger effect = lower value. B-score at 10 µM. actives 1.2% (n = 310,000). AID 488922, 2010;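 active means ratio B-score over 3 SD below the library mean, with starting fluorescence within 5 SD of its mean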;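 further: negative B-score means less thallium flux so channel inhibition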
hERG protect – hERG rescue from dofetilide block, primary screen, cell-based, CHO-hERG, FluxOR thallium flux, dofetilide IC70 | dofetilide IC70 present | actives 0.51% (n = 310,000) | activation (rescue from dofetilide block), less the hit threshold, % at 10 µM | Voltage-gated inwardly rectifying potassium channel KCNH2 (Homo sapiens), Q12809;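 active means activation above the mean of controls blocked by dofetilide plus 5 SD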;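 further: thallium influx through hERG after potassium depolarization seen as dye fluorescence rise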
* = called active by the depositor.

Results for O=c1c2ccc(Cl)cc2nc(-c2ccc([N+](=O)[O-])cc2)n1O ?
KCNQ1 block: inactive; KCNK3 inh: inactive; Kir21 inh: 1.03; KCNQ1 act: 35*; KCNK9 inh: inactive; hERG protect: 6.7*

How did CSc1ccccc1NC(=O)Nc1ccc(F)c(Cl)c1 do in these assays?
KCNQ1 block: inactive; KCNK3 inh: inactive; Kir21 inh: 0.7; KCNQ1 act: inactive; KCNK9 inh: inactive; hERG protect: -11.3

How did O=C(NNC(=S)Nc1ccc(Cl)cc1)c1ccccc1OC(F)F do in these assays?
KCNQ1 block: 8*; KCNK3 inh: inactive; Kir21 inh: 0.03; KCNQ1 act: inactive; KCNK9 inh: inactive; hERG protect: -10.6

Results for Cc1cc(Cl)ccc1OCC(=O)NNC(=O)C1CCCO1 (stereo unspecified) ?
KCNQ1 block: inactive; KCNK3 inh: inactive; Kir21 inh: -2.16; KCNQ1 act: 26*; KCNK9 inh: inactive; hERG protect: -4.8

How did CCc1c(C)nc2ccc(Br)cc2c1SCCC#N do in these assays?
KCNQ1 block: inactive; KCNK3 inh: inactive; Kir21 inh: -1.28; KCNQ1 act: inactive; KCNK9 inh: inactive; hERG protect: -13.6

What do the screens show for `Cc1cc([N+](=O)[O-])ccc1-c1ccc(C2Nc3ccccc3C(=O)N2O)o1` (stereo unspecified)?
KCNQ1 block: inactive; KCNK3 inh: inactive; Kir21 inh: -1.44; KCNQ1 act: 13*; KCNK9 inh: inactive; hERG protect: 2.4

Results for Cc1cc(C)c(OCC(=O)OCC(=O)NNC(=O)c2ccccc2F)c(C)c1 ?
KCNK3 inh: inactive

What do the screens show for `COc1cc(Cl)c(CN2CCCC(CO)(Cc3ccccc3)C2)cc1OC` (stereo unspecified)?
KCNQ1 block: inactive; KCNK3 inh: inactive; Kir21 inh: -2.52; KCNQ1 act: inactive; KCNK9 inh: inactive; hERG protect: -4.7

How did Cc1c(O)nc(SC2CC(=O)N(c3cc(Cl)cc(Cl)c3)C2=O)[nH]c1=O (stereo unspecified) do in these assays?
KCNQ1 block: inactive; KCNK3 inh: inactive; Kir21 inh: 1.84; KCNQ1 act: inactive; KCNK9 inh: inactive; hERG protect: -10.1

What do the screens show for `CC(C)(O)C#Cc1ccc(CN2CCCC(CNC(=O)c3ccco3)C2)cc1` (stereo unspecified)?
KCNQ1 block: inactive; KCNK3 inh: inactive; Kir21 inh: -1.5; KCNQ1 act: inactive; KCNK9 inh: inactive; hERG protect: -7.4

What do the screens show for `CCOC(=O)c1ccccc1NC(=O)CSc1nc2ccccc2c(=O)n1CCCN1CCOCC1`?
KCNK3 inh: -11.2*

What do the screens show for `CCN(Cc1ccccc1)C(=O)CCc1nc(-c2ccc(C)cc2)no1`?
KCNQ1 block: inactive; KCNK3 inh: inactive; Kir21 inh: -6.69*; KCNQ1 act: inactive; KCNK9 inh: inactive; hERG protect: -11.1

Results for COc1cccc(C(=O)Nc2cc(C)c3c(=O)oc4ccccc4c3n2)c1 ?
KCNQ1 block: inactive; KCNK3 inh: -9.99*; Kir21 inh: -1.48; KCNQ1 act: inactive; KCNK9 inh: -10.6*; hERG protect: -7.2

How did Cc1nc(CS(=O)(=O)c2ccccn2)sc1C(=O)NNC(=O)c1ccccc1 do in these assays?
KCNQ1 block: inactive; KCNK3 inh: inactive; Kir21 inh: 1.36; KCNQ1 act: inactive; KCNK9 inh: inactive; hERG protect: -11.6

How did Cc1cc(=S)nc(-c2ccccn2)[nH]1 do in these assays?
KCNQ1 block: inactive; KCNK3 inh: inactive; Kir21 inh: 1.2; KCNQ1 act: inactive; KCNK9 inh: inactive; hERG protect: 1.8

How did COc1ccc(C2c3ccc4ccccc4c3Oc3ncn(CCCO)c(=N)c32)cc1 (stereo unspecified) do in these assays?
KCNQ1 block: inactive; KCNK3 inh: inactive; Kir21 inh: -2.93; KCNQ1 act: inactive; KCNK9 inh: inactive; hERG protect: -19.8

How did COc1cccc(C(CNc2ccc(S(=O)(=O)N3CCN(C)CC3)cc2[N+](=O)[O-])N(C)C)c1 (stereo unspecified) do in these assays?
KCNK3 inh: inactive

What do the screens show for `CC(C)(C)Cc1nnc(NC(=O)c2ccco2)s1`?
KCNQ1 block: inactive; KCNK3 inh: inactive; Kir21 inh: -1.26; KCNQ1 act: inactive; KCNK9 inh: inactive; hERG protect: 17.6*

How did Cc1csc(=O)n1CCC(=O)OCC(=O)NNC(=O)c1ccc(Cl)cc1 do in these assays?
KCNK3 inh: inactive

How did COC(=O)c1ccccc1NC(=O)c1cn(-c2ccc(C)c(C)c2)c(=O)c2ccccc12 do in these assays?
KCNQ1 block: 8*; KCNK3 inh: inactive; Kir21 inh: -1.56; KCNQ1 act: inactive; KCNK9 inh: inactive; hERG protect: -5.2

Results for CC(=NNC(=O)CCC(=O)Nc1ccccc1Cl)c1ccco1 ?
KCNK3 inh: inactive

Results for CSc1ccc(CN2CCCC(CO)(Cc3ccccc3)C2)cc1 (stereo unspecified) ?
KCNQ1 block: inactive; KCNK3 inh: inactive; Kir21 inh: -4.54*; KCNQ1 act: inactive; KCNK9 inh: inactive; hERG protect: -14.3

How did O=C(NCCc1c[nH]c2ccccc12)Nc1ccccc1 do in these assays?
KCNQ1 block: inactive; KCNK3 inh: inactive; Kir21 inh: -1.26; KCNQ1 act: inactive; KCNK9 inh: -6.94*; hERG protect: -10.7

Results for COCCCNCCOCCOc1ccc(Cl)cc1C(C)(C)C ?
KCNQ1 block: inactive; KCNK3 inh: inactive; Kir21 inh: -6.21*; KCNQ1 act: inactive; KCNK9 inh: inactive; hERG protect: -12.8

What do the screens show for `O=C(Cc1ccc(Cl)cc1)NC(=S)Nc1ccccc1N1CCOCC1`?
KCNK3 inh: inactive

What do the screens show for `N#Cc1nc(-c2ccccc2Cl)oc1NCc1ccco1`?
KCNQ1 block: inactive; KCNK3 inh: inactive; Kir21 inh: -0.53; KCNQ1 act: inactive; KCNK9 inh: -7.49*; hERG protect: -2.3

Results for OCCC1CN(Cc2cccc3nonc23)CCN1Cc1ccsc1 (stereo unspecified) ?
KCNQ1 block: inactive; KCNK3 inh: inactive; Kir21 inh: 0.11; KCNQ1 act: inactive; KCNK9 inh: inactive; hERG protect: -7.9

How did CCC(C(=O)Nc1ccccc1)c1ccccc1 (stereo unspecified) do in these assays?
KCNQ1 block: inactive; KCNK3 inh: inactive; Kir21 inh: -0.73; KCNQ1 act: inactive; KCNK9 inh: inactive; hERG protect: -7.9

Source: PubChem BioAssay (Johns Hopkins Ion Channel Center)
